According to ChEMBL document CHEMBL4425095, “Novel Cephalosporins Selectively Active on Nonreplicating Mycobacterium tuberculosis” (J Med Chem, 2016):

System: Mycobacterium tuberculosis
Test: Antibacterial activity against replicating Mycobacterium bovis BCG measured at OD580 = 0.01
Type: functional
Settings: variant bovis BCG
Outline: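 Replicating organisms in the paper's earlier-described bacteriologic medium; 200 μL of cells at OD580 0.01 exposed to DMSO vehicle or drug in 96-well plates; growth read by optical density.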

SMILES | MIC90 [µg/mL]
CCCOC(=O)C1=C(C)CS[C@@H]2[C@H](NC(=O)COc3ccccc3)C(=O)N12 | > 100
CC1=C(c2nc(C)no2)N2C(=O)[C@@H](NC(=O)COc3ccccc3)[C@H]2SC1 | > 100
